Shown are actives, neighbours in structure and some others; about 5.7% of the full set was active somewhere.
CSC inhib: cancer stem cell inhibition; cancer stem cell-like cells viability, luminescence; inhibition, % at 7.5 µM; actives 1.1% (n = 300,000); in the data active = inhibition above about 75%; tested in HMLE shEcad cells
SKKanGAS inh: blocks kanamycin growth of S. pyogenes SKKanGAS strain; BacTiter-Glo, 6 h; inhibition, % at 7.5 µM; actives 1.3% (n = 300,000); AID 1662;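 active = mean replicate score, as percent of positive control median, at least 50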;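 note: strain carries kanamycin resistance gene driven by streptokinase promoter and grows in 40 µg/ml kanamycin; loss of luminescence reflects streptokinase promoter inhibition or plain growth inhibition; 0% = median of DMSO wells and 100% = positive control at its reference dose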
Beta cell apopt: blocks beta cell apoptosis | AID 435005 | actives 0.8% (n = 300,000) | protection from apoptosis, % (no concentration beside the values) | INS-1E cytokine-induced death, ATP luminescence, 48 h; percent of positive-control rescue, neutral wells zero;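 active = Every replicate reaches about 75%, or at least half do and their mean reaches it too, limit read from the data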;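 note: 0% = cytokine-treated negative control wells and 100% = positive control rescue; higher means more ATP so stronger rescue from cytokine killing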
Mdm2 MdmX PPI: disrupts the human Mdm2-MdmX interaction; SaOS-2 split-luciferase Mdm2/MdmX complementation, luminescence; inhibition, % at 8 µM; actives 3% (n = 330,000); AID 485346;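 active = inhibition of at least 50% at 8 µM in the primary screen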
T cruzi inh: blocks replication of Trypanosoma cruzi. actives 1.4% (n = 300,000). AID 1885. T. cruzi beta-gal in NIH3T3, luminescence, 90 h. inhibition, % (test concentration not listed);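 active = mean inhibition across valid replicates above about 55%, limit read from the data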;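 note: signal also drops with host cell toxicity which is not excluded here; 0% = plate median of DMSO wells and 100% = zero luminescence signal; higher percent means less beta-gal luminescence so fewer parasites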
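Assay system: NIH/3T3 host cells with β-galactosidase reporter T. cruzi; input: 5,000 host fibroblasts per well; compound: single 50 nL compound addition per well in DMSO; timing: ≥90 h infection period, 3 h prior cell attachment; measured by: GalScreen β-gal luminescence, detergent lysis, 60 min; evaluation: percent inhibition of parasite-derived β-gal signal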
Calb FLC: C. albicans growth modulation with fluconazole; C. albicans CaCi-2 (fluconazole-resistant clinical isolate) + fluconazole, Alamar Blue growth, 48 h; growth inhibition, % (test concentration not listed); actives 0.57% (n = 300,000); AID 1979;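 active = growth inhibition above about 58% in most replicates, limit read from the data, passing the limit was not always enough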;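 note: all wells also contain fluconazole at 8 µg/ml as a sub-toxic cotreatment; 0% = median of DMSO wells and 100% = median of geldanamycin control wells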
Mdm2-MdmX conf: confirmation of human Mdm2/MdmX interaction inhibitors. AID 489028. Mdm2-MdmX binding, luminescent assay. inhibition, % at 8 µM. shares compounds with Mdm2 MdmX PPI. actives 55% (n = 10,000); in the data active = inhibition above about 40%
Full FLuc ctr: full-length luciferase inhibition in Mdm2/MdmX counter-screen; AID 504607; actives 77% (n = 6,200); shares compounds with Mdm2 MdmX PPI; SaOS-2 full-length luciferase counterscreen, luminescence; inhibition, % at 8 µM;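 active = mean inhibition at 8 µM reaching about 37%, which flags the compound as non-specific, limit read from the data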;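 note: p53-null SaOS-2 cells with luciferase driven by a doxycycline-inducible promoter; compound on cells about two nights before reading with doxycycline added after day one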
An asterisk follows results filed as active; ? = inconclusive; / = no result shown.

SMILES | CSC inhib | SKKanGAS inh | Beta cell apopt | Mdm2 MdmX PPI | T cruzi inh | Calb FLC | Mdm2-MdmX conf | others
O=C(NCCN1CCCC1)c1ccc(Cn2c(=S)[nH]c3cc4c(cc3c2=O)OCO4)cc1 | -4 | -5 | 2 | -3 | 3 | 0 | /
CC(=O)Nc1ccc(NC2=Nc3ccccc3N3C2=Nc2c(c(C)nn2-c2ccccc2)C3c2ccccc2)cc1 (stereo not given) | -1 | 16 | 58 | 84* | 10 | -2 | 90* | Full FLuc ctr=32
COc1ccc(Sc2ccc(-c3nc4cnccn4c3NC3CCCCC3)cc2OC)cc1 | 104* | / | 4 | 85* | / | / | -4
CC1(CCc2ccccc2)NC(=O)N(CC(=O)N2CCCCCC2)C1=O (stereo not given) | / | -1 | 1 | 14 | -4 | -10 | /
O=C(Nc1ccccc1)/C(=C\c1ccccc1)NC(=O)c1ccco1 | -2 | -1 | -5 | 11 | 27 | 0 | /
Cn1c(CNC(=O)C(Cc2ccccc2)NC(=O)c2cccc(F)c2)cc(=O)n(C)c1=O (stereo not given) | -3 | 14 | -1 | -2 | 2 | / | /
COc1ccc(S(=O)(=O)N(CC(=O)NCc2ccco2)c2ccccc2OC)cc1 | 2 | -7 | -5 | -9 | 2 | 6 | /
CCOC(=O)c1c(CSc2ccc(CC)cc2)oc2ccc(O)c(CN(C)C)c12 | 81* | 1 | 4 | 86* | 63* | 11 | 44* | Full FLuc ctr=63*
O=C(Nc1ccc2c(c1)OCCO2)c1ccccc1F | 0 | 1 | 1 | -24 | -16 | -13 | /
Cc1sc2ncnc(N3CCC(C(=O)Nc4ccccc4C(C)(C)C)CC3)c2c1C | -5 | 10 | 3 | 51* | 13 | -2 | 60* | Full FLuc ctr=28
Clc1ccccc1/C=N/N1CCN(Cc2ccccc2)CC1 | -7 | 10 | 0 | -7 | 3 | 5 | /
CCN1C(=O)[C@H]2[C@@H](c3ccc(-c4ccc(Cl)c(Cl)c4)cc3)N[C@@](Cc3ccccc3)(C(=O)OC)[C@H]2C1=O | -5 | 13 | 3 | 57* | -8 | 6 | 34
C[C@@H]1COC(=O)[C@H](NC(=O)OCC2c3ccccc3-c3ccccc32)C/C=C\C[C@@H](CC(=O)N(CCO)Cc2ccccc2)C(=O)N1 | / | / | 39 | -3 | / | / | /
Cc1nn(C(=O)c2cc([N+](=O)[O-])ccc2Cl)c(C)c1Br | -2 | 5 | -7 | -16 | -7 | 2 | /
CC(C)(C)n1nnnc1C(c1cccnc1)N1CCN(c2ccccn2)CC1 (stereo not given) | 0 | 3 | 2 | 15 | 49 | -4 | /
COc1ccc(C(=O)N(C)C2CCCc3ccccc32)cc1OC1CCN(C(C)C)CC1 (stereo not given) | -6 | -5 | 22 | -7 | 26 | -4 | /
CN(C)CCCn1cnc2c(c1=N)C(c1ccccc1)c1ccc3ccccc3c1O2 (stereo not given) | 104* | 0 | 98* | 100* | 31 | 9 | 100* | Full FLuc ctr=52*
CN(C)CCCn1c(SCC(=O)N2CC(=O)Nc3ccccc32)nc2ccccc2c1=O | -13 | 6 | -14 | 9 | 25 | 3 | /
CC(=O)Nc1ccc(CNc2ncnc3ccc(-c4c(C)noc4C)cc23)cc1 | 16 | / | -38 | 88* | / | / | 68* | Full FLuc ctr=49*
Cc1ccc2nc3c(c(Nc4ccc5c(c4)OCCO5)c2c1)CCC3 | -1 | 12 | 21 | 56* | 33 | 11 | 15
O=C(Nc1ccc2nc3n(c(=O)c2c1)CCCC3)c1cc([N+](=O)[O-])ccc1F | -2 | 7 | 28 | 100* | -37 | 2 | 91* | Full FLuc ctr=52*
CCOC(=O)C1=C(C)NC(C)=C(C(=O)OCC)C1C(=O)OCC(=O)NC1CCCCC1 | -1 | / | 2 | 13 | / | / | /
COc1cc2c(cc1NC(=O)CSc1ccc(C)cc1)oc1ccccc12 | -3 | -3 | 0 | 2 | 16 | -13 | /
O=S(=O)(c1ccccc1)c1nnn2c1nc(NC1CCN(Cc3ccccc3)CC1)c1ccccc12 | 17 | 8 | 24 | 54* | 30 | -3 | 33
CCC/C(C)=N/NC(=O)c1ccccc1O | -14 | -2 | -2 | 14 | -3 | -6 | /
SMILES | CSC inhib | SKKanGAS inh | Beta cell apopt | Mdm2 MdmX PPI | T cruzi inh | Calb FLC | Mdm2-MdmX conf | others
O=C(Nc1ccn([C@H]2CC[C@@H](CO)O2)c(=O)n1)c1ccccc1 | -11 | 2 | -5 | -7 | -17 | 5 | /
O=c1[nH]c(/C=C/c2ccc(Br)cc2)nc2c1cnn2-c1ccccc1 | / | -1 | -5 | 83* | -14 | -3 | 21
COc1ccc(-c2nn(-c3ccccc3)cc2/C=C/C(=O)OCC(=O)Nc2ccccc2C#N)cc1 | 10 | -4 | 31 | 88* | 0 | 19 | 9
CC(C)(C)n1nnnc1C(c1ccc(C(F)(F)F)cc1)N(Cc1ccccc1)Cc1ccco1 (stereo not given) | -13 | -11 | 117* | 77* | 31 | 19 | -4
CCS(=O)(=O)N1Cc2ccccc2CC1C(=O)Nc1nc2ccccc2s1 (stereo not given) | -2 | 7 | -1 | 59* | 8 | -14 | 70* | Full FLuc ctr=162*
c1ccc2c(Nc3nc(-c4ccncc4)nc4ccccc34)cccc2c1 | ? | 14 | 13 | 62* | 44 | -3 | 59* | Full FLuc ctr=72*
C=CCSc1nc2ccccc2n1C(=O)/C=C/c1cc(OC)c(OC)c(OC)c1 | / | -1 | -7 | 100* | -3 | -31 | 95* | Full FLuc ctr=3
CCN(CC)CCCNC(=O)c1cc2c(-c3cccc(OC)c3)nn(C)c2s1 | 31 | 3 | 2 | 23 | 48 | -2 | /
COc1ccc(Br)cc1/C=N/NC(=O)c1ccc(COc2ccc3c(c2)CCC3)o1 | / | 7 | -9 | 19 | 9 | 1 | /
C[C@H](NS(=O)(=O)OCC(Cl)(Cl)Cl)C1CC1c1ccccc1 (stereo not given in full) | 40 | 24 | 0 | -15 | 6 | -9 | /
Cc1ccc(N(NC(=O)C(O)(c2ccccc2)c2ccccc2)C(=O)CCl)cc1 | 21 | 6 | -9 | 100* | -9 | -15 | 97* | Full FLuc ctr=56*
CN(C)c1ccc(Nc2ncnc3ccc(Br)cc23)cc1 | 10 | -4 | -5 | 78* | -1 | -2 | 68* | Full FLuc ctr=37*
O=C(CCCN1C(=O)/C(=C\c2cccc(Br)c2)SC1=S)Nc1cccnc1 | 47 | 8 | -6 | 100* | 16 | 46 | 86* | Full FLuc ctr=24
O=[N+]([O-])c1ccc(OCCn2cnc3ccccc32)cc1 | -4 | 0 | -2 | 17 | 12 | 3 | /
O=[N+]([O-])c1nn(-c2ccc3c(c2)OCCO3)n(O)c1=NC1CCCCC1 | -17 | 2 | 10 | -9 | 42 | 11 | /

From PubChem
